# Experimental data: ChEMBL document CHEMBL1148673, “Peptidomimetic C5a receptor antagonists with hydrophobic substitutions at the C-terminus: increased receptor specificity and in vivo activity” (Bioorg Med Chem Lett, 2006)
# Residues, ends and D or L forms follow the SMILES beside them.
# Molecular target: T1, C5a anaphylatoxin chemotactic receptor 1 (Homo sapiens, UniProt P21730)
# T1 sequence (P21730 whole entry): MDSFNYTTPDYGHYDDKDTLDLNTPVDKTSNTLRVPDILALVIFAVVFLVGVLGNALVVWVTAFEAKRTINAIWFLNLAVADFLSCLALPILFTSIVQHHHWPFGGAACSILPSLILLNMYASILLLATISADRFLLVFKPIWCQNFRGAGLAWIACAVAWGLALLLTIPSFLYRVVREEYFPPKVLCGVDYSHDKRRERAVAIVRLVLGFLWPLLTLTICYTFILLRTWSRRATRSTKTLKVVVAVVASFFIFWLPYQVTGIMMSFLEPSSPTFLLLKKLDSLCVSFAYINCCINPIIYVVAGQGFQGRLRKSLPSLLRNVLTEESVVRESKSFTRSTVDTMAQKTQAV
# Assay: Antagonist activity at human C5aR in CD88 transfected RBL cells assessed as inhibition of C5a-induced glucosaminidase release
# Format: functional, cell-based
# Details: not given
# Method in brief: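 Functional antagonism read as inhibition of glucosaminidase release stimulated by C5a from RBL cells transfected with CD88 (RBL+); IC50 in µM.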
row,SMILES,IC50 [nM]
1,"CC(=O)N[C@@H](Cc1ccccc1)C(=O)N[C@H]1CCCNC(=O)[C@H](C)NC(=O)[C@H](Cc2c[nH]c3ccccc23)NC(=O)[C@@H](CC2CCCCC2)NC(=O)[C@@H]2CCCN2C1=O (HELM PEPTIDE1{[ac].F.[Orn].P.[O=C([C@@H](CC1CCCCC1)N[*:1])[*:2]].W.A}$PEPTIDE1,PEPTIDE1,3:R3-7:R2$$$V2.0)",6900
2,"CC(=O)N[C@@H](Cc1ccccc1)C(=O)N[C@H]1CCCNC(=O)[C@H](Cc2ccc3ccccc3c2)NC(=O)[C@H](Cc2c[nH]c3ccccc23)NC(=O)[C@@H](CC2CCCCC2)NC(=O)[C@@H]2CCCN2C1=O (HELM PEPTIDE1{[ac].F.[Orn].P.[O=C([C@@H](CC1CCCCC1)N[*:1])[*:2]].W.[O=C([C@H](Cc1ccc2ccccc2c1)N[*:1])[*:2]]}$PEPTIDE1,PEPTIDE1,3:R3-7:R2$$$V2.0)",76
3,CC(=O)N[C@@H](Cc1ccccc1)C(=O)N[C@@H](CCCN)C(=O)N1CCC[C@H]1C(=O)N[C@H](CCC(C)C)C(=O)N[C@@H](Cc1cccc(Cl)c1)C(=O)N[C@@H](Cc1ccccc1)C(N)=O,60
4,CC(=O)N[C@@H](Cc1ccccc1)C(=O)N[C@@H](CCCN)C(=O)N1CCC[C@H]1C(=O)N[C@H](CCC(C)C)C(=O)N[C@@H](Cc1csc2ccccc12)C(=O)N[C@@H](Cc1ccccc1)C(N)=O,27
5,"CC(=O)N[C@@H](Cc1ccccc1)C(=O)N[C@H]1CCCNC(=O)[C@H](Cc2ccccc2)NC(=O)[C@H](Cc2c[nH]c3ccccc23)NC(=O)[C@@H](CC2CCCCC2)NC(=O)[C@@H]2CCCN2C1=O (HELM PEPTIDE1{[ac].F.[Orn].P.[O=C([C@@H](CC1CCCCC1)N[*:1])[*:2]].W.F}$PEPTIDE1,PEPTIDE1,3:R3-7:R2$$$V2.0)",26
6,CCCC[C@H](NC(=O)[C@H](Cc1c[nH]c2ccccc12)NC(=O)[C@@H](CC1CCCCC1)NC(=O)[C@@H]1CCCN1C(=O)[C@H](CCCN)NC(=O)[C@H](Cc1ccccc1)NC(C)=O)C(N)=O,463
7,"CC(=O)N[C@@H](Cc1ccccc1)C(=O)N[C@H]1CCCNC(=O)[C@H](Cc2cccc3ccccc23)NC(=O)[C@H](Cc2c[nH]c3ccccc23)NC(=O)[C@@H](CC2CCCCC2)NC(=O)[C@@H]2CCCN2C1=O (HELM PEPTIDE1{[ac].F.[Orn].P.[O=C([C@@H](CC1CCCCC1)N[*:1])[*:2]].W.[O=C([C@H](Cc1cccc2ccccc12)N[*:1])[*:2]]}$PEPTIDE1,PEPTIDE1,3:R3-7:R2$$$V2.0)",51
8,"CC(=O)N[C@@H](Cc1ccccc1)C(=O)N[C@H]1CCCNC(=O)[C@H](Cc2cccs2)NC(=O)[C@H](Cc2c[nH]c3ccccc23)NC(=O)[C@@H](CC2CCCCC2)NC(=O)[C@@H]2CCCN2C1=O (HELM PEPTIDE1{[ac].F.[Orn].P.[O=C([C@@H](CC1CCCCC1)N[*:1])[*:2]].W.[O=C([C@H](Cc1cccs1)N[*:1])[*:2]]}$PEPTIDE1,PEPTIDE1,3:R3-7:R2$$$V2.0)",22
9,CCCCCCCC[C@@H]1NC(=O)[C@H](Cc2c[nH]c3ccccc23)NC(=O)[C@@H](CC2CCCCC2)NC(=O)[C@@H]2CCCN2C(=O)[C@@H](NC(=O)[C@H](Cc2ccccc2)NC(C)=O)CCCNC1=O,300
10,CC(=O)N[C@@H](Cc1ccccc1)C(=O)N[C@H]1CCCNC(=O)[C@H](CCC2CCCCC2)NC(=O)[C@H](Cc2c[nH]c3ccccc23)NC(=O)[C@@H](CC2CCCCC2)NC(=O)[C@@H]2CCCN2C1=O,146
11,"CCCC[C@H]1NC(=O)[C@H](Cc2c[nH]c3ccccc23)NC(=O)[C@@H](CC2CCCCC2)NC(=O)[C@@H]2CCCN2C(=O)[C@@H](NC(=O)[C@H](Cc2ccccc2)NC(C)=O)CCCNC1=O (HELM PEPTIDE1{[ac].F.[Orn].P.[O=C([C@@H](CC1CCCCC1)N[*:1])[*:2]].W.[CCCC[C@@H](N[*:1])C(=O)[*:2]]}$PEPTIDE1,PEPTIDE1,3:R3-7:R2$$$V2.0)",107
12,CC(=O)N[C@@H](Cc1ccccc1)C(=O)N[C@H]1CCCNC(=O)[C@H](CCCNC(=N)N)NC(=O)[C@H](Cc2c[nH]c3ccccc23)NC(=O)[C@@H](C)NC(=O)[C@@H]2CCCN2C1=O,55000
13,"CC(=O)N[C@@H](Cc1ccccc1)C(=O)N[C@H]1CCCNC(=O)[C@H](C2CCCCC2)NC(=O)[C@H](Cc2c[nH]c3ccccc23)NC(=O)[C@@H](CC2CCCCC2)NC(=O)[C@@H]2CCCN2C1=O (HELM PEPTIDE1{[ac].F.[Orn].P.[O=C([C@@H](CC1CCCCC1)N[*:1])[*:2]].W.[O=C([C@@H](N[*:1])C1CCCCC1)[*:2]]}$PEPTIDE1,PEPTIDE1,3:R3-7:R2$$$V2.0)",38
14,"CCC[C@@H]1NC(=O)[C@H](Cc2c[nH]c3ccccc23)NC(=O)[C@@H](CC2CCCCC2)NC(=O)[C@@H]2CCCN2C(=O)[C@@H](NC(=O)[C@H](Cc2ccccc2)NC(C)=O)CCCNC1=O (HELM PEPTIDE1{[ac].F.[Orn].P.[O=C([C@@H](CC1CCCCC1)N[*:1])[*:2]].W.[Nva]}$PEPTIDE1,PEPTIDE1,3:R3-7:R2$$$V2.0)",18
15,"CC(=O)N[C@@H](Cc1ccccc1)C(=O)N[C@H]1CCCNC(=O)[C@H](CCC(C)C)NC(=O)[C@H](Cc2c[nH]c3ccccc23)NC(=O)[C@@H](CC2CCCCC2)NC(=O)[C@@H]2CCCN2C1=O (HELM PEPTIDE1{[ac].F.[Orn].P.[O=C([C@@H](CC1CCCCC1)N[*:1])[*:2]].W.[CC(C)CC[C@H](N[*:1])C(=O)[*:2]]}$PEPTIDE1,PEPTIDE1,3:R3-7:R2$$$V2.0)",57
16,"CC(=O)N[C@@H](Cc1ccccc1)C(=O)N[C@H]1CCCNC(=O)[C@H](CC(C)C)NC(=O)[C@H](Cc2c[nH]c3ccccc23)NC(=O)[C@@H](CC2CCCCC2)NC(=O)[C@@H]2CCCN2C1=O (HELM PEPTIDE1{[ac].F.[Orn].P.[O=C([C@@H](CC1CCCCC1)N[*:1])[*:2]].W.L}$PEPTIDE1,PEPTIDE1,3:R3-7:R2$$$V2.0)",54
17,CC(=O)N[C@@H](Cc1ccccc1)C(=O)N[C@H]1CCCNC(=O)[C@H](CCCN)NC(=O)[C@H](Cc2c[nH]c3ccccc23)NC(=O)[C@@H](CC2CCCCC2)NC(=O)[C@@H]2CCCN2C1=O,18
18,CC[C@H](C)[C@@H]1NC(=O)[C@H](Cc2c[nH]c3ccccc23)NC(=O)[C@@H](CC2CCCCC2)NC(=O)[C@@H]2CCCN2C(=O)[C@@H](NC(=O)[C@H](Cc2ccccc2)NC(C)=O)CCCNC1=O,50
19,"CC(=O)N[C@@H](Cc1ccccc1)C(=O)N[C@H]1CCCNC(=O)[C@H](CCCN=C(N)N)NC(=O)[C@H](C)NC(=O)[C@@H](CC2CCCCC2)NC(=O)[C@@H]2CCCN2C1=O (HELM PEPTIDE1{[ac].F.[Orn].P.[O=C([C@@H](CC1CCCCC1)N[*:1])[*:2]].A.R}$PEPTIDE1,PEPTIDE1,3:R3-7:R2$$$V2.0)",100000
20,CC(=O)N[C@@H](Cc1ccccc1)C(=O)N[C@H]1CCCNC(=O)[C@H](CCCNC(N)=O)NC(=O)[C@H](Cc2c[nH]c3ccccc23)NC(=O)[C@@H](CC2CCCCC2)NC(=O)[C@@H]2CCCN2C1=O,490
21,CC(=O)N[C@@H](Cc1ccccc1)C(=O)N[C@H]1CCCNC(=O)[C@H](CCC/N=C(/N)N[N+](=O)[O-])NC(=O)[C@H](Cc2c[nH]c3ccccc23)NC(=O)[C@@H](CC2CCCCC2)NC(=O)[C@@H]2CCCN2C1=O,570
22,"CCCC[C@@H]1NC(=O)[C@H](Cc2c[nH]c3ccccc23)NC(=O)[C@@H](CC2CCCCC2)NC(=O)[C@@H]2CCCN2C(=O)[C@@H](NC(=O)[C@H](Cc2ccccc2)NC(C)=O)CCCNC1=O (HELM PEPTIDE1{[ac].F.[Orn].P.[O=C([C@@H](CC1CCCCC1)N[*:1])[*:2]].W.[Nle]}$PEPTIDE1,PEPTIDE1,3:R3-7:R2$$$V2.0)",25
23,CC(=O)N[C@@H](Cc1ccccc1)C(=O)N[C@@H](CCCN)C(=O)N1CCC[C@H]1C(=O)N[C@H](CCC(C)C)C(=O)N[C@@H](Cc1ccc(F)cc1)C(=O)N[C@@H](Cc1ccccc1)C(N)=O,71
24,CC(=O)N[C@@H](Cc1ccccc1)C(=O)N[C@@H](CCCN)C(=O)N1CCC[C@H]1C(=O)N[C@H](CC1CCCCC1)C(=O)N[C@@H](Cc1c[nH]c2ccccc12)C(=O)N[C@@H](CCCN=C(N)N)C(=O)O,535
25,CC(=O)N[C@@H](Cc1ccccc1)C(=O)N[C@H]1CCCNC(=O)[C@H](CCCCNC(=N)N)NC(=O)[C@H](Cc2c[nH]c3ccccc23)NC(=O)[C@@H](CC2CCCCC2)NC(=O)[C@@H]2CCCN2C1=O,360
26,CC(=O)N[C@@H](Cc1ccccc1)C(=O)N[C@@H](CCCN)C(=O)N1CCC[C@H]1C(=O)N[C@H](CCC(C)C)C(=O)N[C@@H](Cc1ccc(Cl)c(Cl)c1)C(=O)N[C@@H](Cc1ccccc1)C(N)=O,116
27,"CC(=O)N[C@@H](C)C(=O)N[C@H]1CCCNC(=O)[C@H](CCCN=C(N)N)NC(=O)[C@H](Cc2c[nH]c3ccccc23)NC(=O)[C@@H](CC2CCCCC2)NC(=O)[C@@H]2CCCN2C1=O (HELM PEPTIDE1{[ac].A.[Orn].P.[O=C([C@@H](CC1CCCCC1)N[*:1])[*:2]].W.R}$PEPTIDE1,PEPTIDE1,3:R3-7:R2$$$V2.0)",23000
28,CC(=O)N[C@@H](Cc1ccccc1)C(=O)N[C@H]1CCCNC(=O)[C@H](CCCNC(=N)N)NC(=O)[C@H](Cc2c[nH]c3ccccc23)NC(=O)[C@@H](CC2CCCCC2)NC(=O)[C@H](C)NC1=O,25
29,"CC(=O)N[C@@H](Cc1ccccc1)C(=O)N[C@H]1CCCNC(=O)[C@H](CC2CCCCC2)NC(=O)[C@H](Cc2c[nH]c3ccccc23)NC(=O)[C@@H](CC2CCCCC2)NC(=O)[C@@H]2CCCN2C1=O (HELM PEPTIDE1{[ac].F.[Orn].P.[O=C([C@@H](CC1CCCCC1)N[*:1])[*:2]].W.[Cha]}$PEPTIDE1,PEPTIDE1,3:R3-7:R2$$$V2.0)",45

# Tested on: not listed separately
# Assay: Stability in human liver microsome after 1 hr
# Format: ADME
# Details: liver microsomes, read-out: Stability
# Method in brief: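 Compound incubated with human liver microsomes, 1 h at 37 °C; read-out is % of parent remaining.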
row,SMILES,remaining at 1 h [%]
1,CC(=O)N[C@@H](Cc1ccccc1)C(=O)N[C@@H](CCCN)C(=O)N1CCC[C@H]1C(=O)N[C@H](CCC(C)C)C(=O)N[C@@H](Cc1cccc(Cl)c1)C(=O)N[C@@H](Cc1ccccc1)C(N)=O,62
2,CC(=O)N[C@@H](Cc1ccccc1)C(=O)N[C@@H](CCCN)C(=O)N1CCC[C@H]1C(=O)N[C@H](CCC(C)C)C(=O)N[C@@H](Cc1csc2ccccc12)C(=O)N[C@@H](Cc1ccccc1)C(N)=O,1
3,CC(=O)N[C@@H](Cc1ccccc1)C(=O)N[C@@H](CCCN)C(=O)N1CCC[C@H]1C(=O)N[C@H](CCC(C)C)C(=O)N[C@@H](Cc1ccc(F)cc1)C(=O)N[C@@H](Cc1ccccc1)C(N)=O,65
4,CC(=O)N[C@@H](Cc1ccccc1)C(=O)N[C@@H](CCCN)C(=O)N1CCC[C@H]1C(=O)N[C@H](CCC(C)C)C(=O)N[C@@H](Cc1ccc(Cl)c(Cl)c1)C(=O)N[C@@H](Cc1ccccc1)C(N)=O,49
